{"source": "ChEMBL document CHEMBL1629705", "about": "“PSI-7851, a pronucleotide of beta-D-2'-deoxy-2'-fluoro-2'-C-methyluridine monophosphate, is a potent and pan-genotype inhibitor of hepatitis C virus replication” (Antimicrob Agents Chemother, 2010)", "key": {"[1]": {"biological_target": "T1, DNA-directed RNA polymerase II subunit RPB1 (Homo sapiens, UniProt P24928)", "assay": "Inhibition of human RNA polymerase 2 assessed as synthesis of RNA products at 1 uM", "how_it_was_run": "(§1)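 In vitro transcription by HeLa nuclear extract from CMV immediate-early promoter DNA. Mix: 400 μM ATP, CTP and UTP, 16 μM GTP, [α-32P]GTP, 3 mM MgCl2, in 20 mM HEPES pH 7.9 buffer with KCl, EDTA, DTT and glycerol. Inhibitor up to 1 mM. 30°C for 60 min. RNA purified, run on 6% sequencing gel and quantified by phosphorimager.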"}, "[2]": {"biological_target": "T1, DNA-directed RNA polymerase II subunit RPB1", "assay": "Inhibition of human RNA polymerase 2 assessed as synthesis of RNA products at 500 uM", "how_it_was_run": "as §1"}, "[3]": {"tested_on": "Hepatitis C virus", "assay": "Antiviral activity against Hepatitis C virus JFH1 assessed as viral RNA level by quantitative real-time PCR", "assay_type": "functional, organism-based, Hepacivirus hominis", "settings": "JFH-1"}, "[4]": {"assay": "Cytotoxicity against human HepG2 cells", "assay_type": "cell-based", "how_it_was_run": "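Cells treated 8 days with compound serially diluted from 100 μM in DMSO-containing medium, gemcitabine (1 μM) or DMSO control. Viability by MTS-type tetrazolium assay, absorbance at 490 nm with medium-only blanks. Value derived by comparison with DMSO control wells.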"}, "[5]": {"assay": "Cytotoxicity against human erythroid progenitor cells after 14 to 16 days by colony formation assay", "assay_type": "cell-based", "how_it_was_run": "(§2)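 Normal human bone marrow erythroid and myeloid progenitors, 2 × 10^4 cells per culture in methylcellulose with rh-SCF 50 ng/ml, rh-IL-3 10 ng/ml, rh-GM-CSF 10 ng/ml and rh-EPO 3 U/ml. Compound up to 50 μM, DMSO control 0.1%, 14–16 days.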"}, "[6]": {"tested_on": "Hepatitis C virus", "assay": "Antiviral activity against Hepatitis C virus assessed as log reduction in viral RNA at 2 uM after 3 weeks", "assay_type": "functional, Hepacivirus hominis", "how_it_was_run": "(§3)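 ET-lunet replicon cells seeded at 1 × 10^5/well without G418, treated at 0.1, 1 or 2 μM (final DMSO 0.5%). Passaged 1:3–1:4 every 3–4 days for 3 weeks with fresh compound. Then compound withdrawn and cells grown 3 more weeks in 0.25 mg/ml G418. HCV RNA by RT-PCR (ΔΔCt vs rRNA and DMSO controls, log change). Colonies fixed in formaldehyde and stained with crystal violet at 6 weeks.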"}, "[7]": {"assay": "Cytotoxicity against human HepG2 cells assessed as inhibition of mitochondrial DNA synthesis", "assay_type": "cell-based", "how_it_was_run": "(§4)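 HepG2 or CEM cells incubated 14 days with compound up to 100 μM, ddC as control. Medium and compound replenished on days 7 and 11. Mitochondrial COXII gene and nuclear rDNA measured by multiplex quantitative RT-PCR.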"}, "[8]": {"tested_on": "HepG2", "assay": "Cytotoxicity against human HepG2 cells assessed as effect on ribosome RNA gene level at up to 100 uM after 14 days by quantitative real-time PCR assay", "assay_type": "cell-based", "settings": "hepg2, 336 h", "how_it_was_run": "as §4"}, "[9]": {"tested_on": "Hepatitis C virus", "assay": "Antiviral activity against Hepatitis C virus Con1 infected in human lunet cells assessed as inhibition of viral RNA replication after 4 days by luciferase reporter gene assay", "assay_type": "functional, organism-based, Hepacivirus hominis", "settings": "96 h", "how_it_was_run": "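Genotype 1b Con1 subgenomic replicon cells (ET-lunet, 3,000 cells/well, firefly luciferase ET replicon; clone A, 1,500 cells/well) incubated 4 days with serially diluted compound. Replication read by luciferase luminescence and/or real-time RT-PCR.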"}, "[10]": {"tested_on": "CCRF-CEM", "assay": "Cytotoxicity against human CEM cells assessed as effect on ribosome RNA gene level at up to 100 uM after 14 days by quantitative real-time PCR assay", "assay_type": "cell-based", "settings": "336 h", "how_it_was_run": "as §4"}, "[11]": {"tested_on": "Human immunodeficiency virus", "assay": "Antiviral activity against HIV infected in human HeLaP4 cells by beta-galactosidase-based reporter gene assay", "assay_type": "functional, organism-based", "settings": "Human immunodeficiency virus 1, HeLaP4", "how_it_was_run": "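P4 cells (HeLa expressing CD4/CXCR4 with HIV-1 LTR-driven LacZ), 10,000 cells/well, incubated overnight at 37°C, 5% CO2. Compound added 4 h before infection with HIV NL4-3 (4 ng/well p24-equivalent) plus DEAE-dextran 20 μg/ml. Incubated further 40–42 h. Beta-galactosidase read by luminescence; percent inhibition versus no-drug wells.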"}, "[12]": {"assay": "Cytotoxicity against human CEM cells assessed as effect on cellular GAPDH RNA level after 8 days by quantitative real-time PCR", "assay_type": "cell-based", "settings": "CEM (CCRF-CEM) cells"}, "[13]": {"assay": "Cytotoxicity against human BxPC3 cells assessed as effect on cellular GAPDH RNA level after 8 days by quantitative real-time PCR", "assay_type": "cell-based, BXPC-3"}, "[14]": {"tested_on": "Hepatitis C virus", "assay": "Selectivity ratio of EC90 for Hepatitis C virus harboring NS5B polymerase S96T mutant gene to EC90 for HCV harboring wild type NS5B polymerase", "assay_type": "functional, Hepacivirus hominis"}, "[15]": {"tested_on": "Hepatitis C virus", "assay": "Antiviral activity against Hepatitis C virus assessed as clearance of HCV from replicon cells at 1 uM", "assay_type": "functional, organism-based", "settings": "Hepacivirus hominis", "how_it_was_run": "(§5)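 ET-lunet replicon cells, 1 × 10^5/well, no G418, with compound at 0.1, 1 or 2 μM (final DMSO 0.5%). Passaged 1:3 or 1:4 every 3–4 days for 3 weeks with fresh compound, then 3 more weeks with 0.25 mg/ml G418 and no inhibitor. HCV RNA by RT-PCR normalized to rRNA (ΔΔCt vs DMSO) at each passage. Crystal violet colony staining at 6 weeks.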"}, "[16]": {"assay": "Cytotoxicity against human myeloid progenitor cells after 14 to 16 days by colony formation assay", "assay_type": "cell-based", "how_it_was_run": "as §2"}, "[17]": {"tested_on": "Hepatitis C virus", "assay": "Antiviral activity against Hepatitis C virus isolate Con1 harboring Btat protein assessed as viral RNA level by quantitative real-time PCR", "assay_type": "functional, organism-based, Hepacivirus hominis"}, "[18]": {"assay": "Cytotoxicity against human CEM cells assessed as inhibition of mitochondrial DNA synthesis", "assay_type": "cell-based", "settings": "CEM (CCRF-CEM) cells", "how_it_was_run": "as §4"}, "[19]": {"tested_on": "Hepatitis C virus", "assay": "Antiviral activity against Hepatitis C virus H77 harboring Htat protein assessed as viral RNA level by quantitative real-time PCR", "assay_type": "functional, organism-based, Hepacivirus hominis", "settings": "genotype 1a H77"}, "[20]": {"tested_on": "HepG2", "assay": "Mitochondrial toxicity in human HepG2 cells assessed as effect on mitochondrial cytochrome c oxidase subunit 2 gene level up to 100 uM after 14 days by real-time PCR assay", "assay_type": "cell-based", "settings": "hepg2, 336 h", "how_it_was_run": "as §4"}, "[21]": {"tested_on": "Hepatitis C virus", "assay": "Antiviral activity against Hepatitis C virus genotype 1b harboring Ntat protein assessed as viral RNA level by quantitative real-time PCR", "assay_type": "functional, organism-based, Hepacivirus hominis"}, "[22]": {"tested_on": "Hepatitis C virus", "assay": "Antiviral activity against Hepatitis C virus assessed as inhibition of viral rebound at 2 uM after 3 weeks in presence of G418", "assay_type": "functional, organism-based", "settings": "Hepacivirus hominis", "how_it_was_run": "as §5"}, "[23]": {"tested_on": "Hepatitis B virus", "assay": "Antiviral activity against Hepatitis B virus infected in human HepAD38 cells by quantitative real-time PCR", "assay_type": "functional, organism-based"}, "[24]": {"tested_on": "Hepatitis C virus", "assay": "Antiviral activity against Hepatitis C virus harboring wild-type NS5B infected in human lunet cells by luciferase-based replicon assay", "assay_type": "functional, Hepacivirus hominis", "how_it_was_run": "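ET-lunet cells with the ET genotype 1b replicon, wild-type or S96T/N142T (ET replicon with these mutations electroporated into Lunet cells, selected in 0.2 mg/ml G418). 3,000 cells/well, 4 days with serially diluted compound. Firefly luciferase luminescence read-out; EC90 from dose–response.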"}, "[25]": {"tested_on": "CCRF-CEM", "assay": "Mitochondrial toxicity in human CEM cells assessed as effect on mitochondrial cytochrome c oxidase subunit 2 gene level up to 100 uM after 14 days by quantitative real-time PCR assay", "assay_type": "cell-based", "settings": "336 h", "how_it_was_run": "as §4"}, "[26]": {"assay": "Cytotoxicity against human HepG2 cells assessed as effect on cellular GAPDH RNA level after 8 days by quantitative real-time PCR", "assay_type": "cell-based"}, "[27]": {"tested_on": "Hepatitis C virus", "assay": "Antiviral activity against Hepatitis C virus assessed as log reduction in viral RNA at 1 uM after 3 weeks", "assay_type": "functional, Hepacivirus hominis", "how_it_was_run": "as §3"}}, "note": "Activity calls are given as the source filed them. No cut-off for these calls is given here.", "data": [{"smiles": "C[C@@]1(F)[C@H](O)[C@@H](COP(=O)(O)OP(=O)(O)OP(=O)(O)O)O[C@H]1n1ccc(=O)[nH]c1=O", "note": "[GS-461203]", "values": [{"measurement": "inhibition", "setting": "[1]", "result": "Active"}, {"measurement": "inhibition", "setting": "[2]", "result": 85, "unit": "%"}]}, {"smiles": "CC(C)OC(=O)[C@H](C)NP(=O)(OC[C@H]1O[C@@H](n2ccc(=O)[nH]c2=O)[C@](C)(F)[C@@H]1O)Oc1ccccc1", "note": "(some centres not stated)", "values": [{"measurement": "EC50", "setting": "[3]", "result": 180, "unit": "nM"}, {"measurement": "EC90", "setting": "[3]", "result": 520, "unit": "nM"}, {"measurement": "CC90", "setting": "[4]", "result": 12800, "unit": "nM"}, {"measurement": "CC50", "setting": "[5]", "result": "> 50000", "unit": "nM"}, {"measurement": "FC", "setting": "[6]", "result": ">5"}, {"measurement": "CC90", "setting": "[7]", "result": "< 3000", "unit": "nM"}, {"measurement": "Activity", "setting": "[8]", "result": "Non-toxic"}, {"measurement": "EC50", "setting": "[9]", "result": 1340, "unit": "nM"}, {"measurement": "EC90", "setting": "[9]", "result": 3810, "unit": "nM"}, {"measurement": "Activity", "setting": "[10]", "result": "Non-toxic"}, {"measurement": "EC50", "setting": "[11]", "result": "> 100000", "unit": "nM"}, {"measurement": "CC50 at 192 h", "setting": "[12]", "result": "> 100000", "unit": "nM"}, {"measurement": "CC50 at 192 h", "setting": "[13]", "result": "> 100000", "unit": "nM"}, {"measurement": "Selectivity ratio", "setting": "[14]", "result": 0.66}, {"measurement": "Activity", "setting": "[15]", "result": "Active"}, {"measurement": "CC50", "setting": "[16]", "result": "> 50000", "unit": "nM"}, {"measurement": "EC50", "setting": "[17]", "result": 90, "unit": "nM"}, {"measurement": "EC90", "setting": "[17]", "result": 650, "unit": "nM"}, {"measurement": "CC90", "setting": "[18]", "result": "< 3000", "unit": "nM"}, {"measurement": "EC50", "setting": "[19]", "result": 430, "unit": "nM"}, {"measurement": "EC90", "setting": "[19]", "result": 1220, "unit": "nM"}, {"measurement": "Activity", "setting": "[20]", "result": "Non-toxic"}, {"measurement": "EC50", "setting": "[21]", "result": 93, "unit": "nM"}, {"measurement": "EC90", "setting": "[21]", "result": 750, "unit": "nM"}, {"measurement": "inhibition", "setting": "[22]", "result": "Active"}, {"measurement": "EC50", "setting": "[23]", "result": "> 100000", "unit": "nM"}, {"measurement": "EC90", "setting": "[24]", "result": 520, "unit": "nM"}, {"measurement": "Activity", "setting": "[25]", "result": "Non-toxic"}, {"measurement": "CC50 at 192 h", "setting": "[26]", "result": "> 100000", "unit": "nM"}, {"measurement": "FC", "setting": "[27]", "result": 4}]}]}
